Measurements: ChEMBL document CHEMBL3525963, “Tissue distribution and elimination of [14C]apixaban in rats” (Drug Metab Dispos, 2011)

What was measured:
Settings in all cases: in vivo
[1] = tested on: Lung; experiment: Biodistribution in pregnant Sprague-Dawley rat lung at 5 mg/kg, po administered as single dose measured after 8 hrs; format: ADME, organism-based; parameters: dose 5 mg/kg, dosed compound name [14C]-apixaban, route oral
[2] = tested on: Rattus norvegicus; experiment: Biodistribution in male Sprague-Dawley rat brown fat at 5 mg/kg, po administered as single dose measured after 0.5 hrs; format: ADME, organism-based, Brown adipose tissue; parameters: dose 5 mg/kg, dosed compound name [14C]-apixaban, route oral
Outline: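 Fasted male rats, 225-252 g, received [14C]apixaban by single oral gavage at 100 μCi/kg in 0.5% Tween 80/Labrafil. One rat was killed per time point and the carcass frozen. Tissue radioactivity was quantified by QWBA (40 µm sagittal sections, phosphor plate, [14C]glucose calibration) as µg eq apixaban/g, with LLOQ 0.037 μg eq/g.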

[3] = tested on: Heart; experiment: Biodistribution in female Sprague-Dawley rat heart at 5 mg/kg, po administered as single dose measured after 0.5 hrs; format: ADME, organism-based; parameters: dose 5 mg/kg, dosed compound name [14C]-apixaban, route oral
Outline: (§1)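 [¹⁴C]Apixaban given by oral gavage at 5 mg/kg (100 μCi/kg) in 0.5% Tween 80 in Labrafil (1.0 mg/mL dosing solution) to rats fasted overnight through 4 h post-dose. One rat per time point; carcass frozen in hexane/dry ice. Quantitative whole-body autoradiography used 40 µm sagittal sections and a phosphor imaging plate calibrated with [¹⁴C]glucose standards (0.001–6.5 μCi/g). Read-out in µg eq apixaban/g; LLOQ 0.037 μg eq/g.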

[4] = tested on: Pancreas; experiment: Biodistribution in male Sprague-Dawley rat pancreas at 5 mg/kg, po administered as single dose measured after 4 hrs; format: ADME, organism-based; parameters: dose 5 mg/kg, dosed compound name [14C]-apixaban, route oral
Outline: (§2)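 [14C]apixaban (1.0 mg/mL, 20 μCi/mL) in 0.5% Tween 80 in Labrafil, given by oral gavage at 100 μCi/kg to male rats (225-252 g) fasted overnight through 4 h post-dose. One rat per time point. Carcasses frozen in hexane/dry ice and cut into 40 µm sagittal sections. QWBA read on phosphor plates against [14C]glucose standards, reported as µg eq/g. LLOQ 0.037 µg eq/g.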

[5] = tested on: Rattus norvegicus; experiment: Biodistribution in male Sprague-Dawley rat brown fat at 5 mg/kg, po administered as single dose measured after 24 hrs; format: ADME, organism-based, Brown adipose tissue; parameters: dose 5 mg/kg, dosed compound name [14C]-apixaban, route oral
Outline: (§3)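 Fasted male SD rats (225-252 g) each received one oral gavage dose of [14C]apixaban, 5 mg/kg (100 μCi/kg), in 0.5% Tween 80/Labrafil vehicle. One rat was killed per time point, from 0.5 to 168 h. Frozen carcasses were cut into 40 µm sagittal whole-body sections and read by QWBA phosphor imaging against [14C]glucose calibrants. Results are in µg apixaban eq/g; BLQ <0.037 µg eq/g.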

[6] = tested on: Pancreas; experiment: Biodistribution in pregnant Sprague-Dawley rat pancreas at 5 mg/kg, po administered as single dose measured after 4 hrs; format: ADME, organism-based; parameters: dose 5 mg/kg, dosed compound name [14C]-apixaban, route oral
[7] = tested on: Brain; experiment: Biodistribution in female Sprague-Dawley rat brain at 5 mg/kg, po administered as single dose measured after 4 hrs; format: ADME, organism-based; parameters: dose 5 mg/kg, dosed compound name [14C]-apixaban, route oral
Outline: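 [14C]Apixaban (1.0 mg/mL, 20 μCi/mL in 0.5% Tween 80 in Labrafil) given as a single oral gavage of 5 mg/kg (100 μCi/kg) to fasted female SD rats, one rat per time point. Carcasses were frozen in hexane/dry ice and cut into 40 µm sagittal sections for QWBA against [14C]glucose standards. Brain radioactivity is reported as µg eq/g, with LLOQ 0.037 µg eq/g.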

[8] = tested on: Heart; experiment: Biodistribution in female Sprague-Dawley rat heart at 5 mg/kg, po administered as single dose measured after 24 hrs; format: ADME, organism-based; parameters: dose 5 mg/kg, dosed compound name [14C]-apixaban, route oral
Outline: (§4)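 Quantitative whole-body autoradiography was run after a single 5 mg/kg (100 μCi/kg) oral gavage to fasted female or pregnant SD rats, one rat per time point. Carcasses were frozen in hexane/dry ice, and 40 µm sagittal sections were dried at −20°C for at least 48 h. Sections were exposed to a phosphor plate alongside [14C]glucose standards (0.001–6.5 µCi/g). Results are µg eq/g, with LLOQ 0.037 µg eq/g.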

[9] = tested on: Rattus norvegicus; experiment: Biodistribution in fetal liver of pregnant Sprague-Dawley rat at 5 mg/kg, po administered as single dose measured after 0.5 hrs; format: ADME, organism-based; parameters: dose 5 mg/kg, dosed compound name [14C]-apixaban, route oral
Outline: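 Pregnant rats, 270-319 g and fasted overnight, received [14C]apixaban by oral gavage at 100 μCi/kg in 0.5% Tween 80/Labrafil. One dam per time point was euthanized and frozen in hexane/dry ice. Fetal tissue radioactivity was measured by QWBA on 40 µm sagittal sections calibrated with [14C]glucose standards. Values are in µg eq/g, with LLOQ 0.037 μg eq/g.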

[10] = tested on: Muscle tissue; experiment: Biodistribution in male Sprague-Dawley rat muscle at 5 mg/kg, po administered as single dose measured after 24 hrs; format: ADME, organism-based; parameters: dose 5 mg/kg, dosed compound name [14C]-apixaban, route oral; outline: as §2
[11] = tested on: Spleen; experiment: Biodistribution in pregnant Sprague-Dawley rat spleen at 5 mg/kg, po administered as single dose measured after 1 hr; format: ADME, organism-based; parameters: dose 5 mg/kg, dosed compound name [14C]-apixaban, route oral
[12] = tested on: Liver; experiment: Biodistribution in male Sprague-Dawley rat liver at 5 mg/kg, po administered as single dose measured after 8 hrs; format: ADME, organism-based; parameters: dose 5 mg/kg, dosed compound name [14C]-apixaban, route oral; outline: as §2
[13] = tested on: Lung; experiment: Biodistribution in male Sprague-Dawley rat lung at 5 mg/kg, po administered as single dose measured after 4 hrs; format: ADME, organism-based; parameters: dose 5 mg/kg, dosed compound name [14C]-apixaban, route oral; outline: as §2
[14] = tested on: Rattus norvegicus; experiment: Biodistribution in pregnant Sprague-Dawley rat placenta at 5 mg/kg, po administered as single dose measured after 8 hrs; format: ADME, organism-based; parameters: dose 5 mg/kg, dosed compound name [14C]-apixaban, route oral
[15] = tested on: Heart; experiment: Biodistribution in male Sprague-Dawley rat heart at 5 mg/kg, po administered as single dose measured after 24 hrs; format: ADME, organism-based; parameters: dose 5 mg/kg, dosed compound name [14C]-apixaban, route oral; outline: as §3
[16] = tested on: Rattus norvegicus; experiment: Biodistribution in female Sprague-Dawley rat pituitary gland at 5 mg/kg, po administered as single dose measured after 4 hrs; format: ADME, organism-based; parameters: dose 5 mg/kg, dosed compound name [14C]-apixaban, route oral
Outline: (§5)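 [14C]apixaban (20 μCi/mL in dosing solution) in 0.5% Tween 80 in Labrafil given by oral gavage to fasted female rats, 206-213 g, at 100 μCi/kg. One rat per time point was euthanized and snap-frozen. Sagittal 40 µm whole-body sections were read by QWBA phosphor imaging against [14C]glucose standards. Results are in µg eq apixaban/g, with LLOQ 0.037 μg eq/g.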

[17] = tested on: Blood; experiment: AUC (0 to infinity) in male Sprague-Dawley rat blood at 5 mg/kg, po administered as single dose; format: ADME, organism-based; parameters: time infinity, dose 5 mg/kg, dosed compound name [14C]-apixaban, route oral
[18] = tested on: Liver; experiment: Biodistribution in pregnant Sprague-Dawley rat liver at 5 mg/kg, po administered as single dose measured after 1 hr; format: ADME, organism-based; parameters: dose 5 mg/kg, dosed compound name [14C]-apixaban, route oral
Outline: (§6)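 Fasted pregnant SD rats (n=6, 270-319 g) each received one oral gavage dose of [14C]apixaban, 5 mg/kg (100 μCi/kg), in 0.5% Tween 80/Labrafil. One rat was killed at each of 0.5, 1, 4, 8, 24 and 48 h. Carcasses were frozen in hexane/dry ice, cut into 40 µm sagittal sections, exposed to phosphor plates and quantified against [14C]glucose standards as µg eq/g. LLOQ was 0.037 µg eq/g.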

[19] = tested on: Rattus norvegicus; experiment: Biodistribution in fetal kidney of pregnant Sprague-Dawley rat at 5 mg/kg, po administered as single dose measured after 48 hrs; format: ADME, organism-based; parameters: dose 5 mg/kg, dosed compound name [14C]-apixaban, route oral; outline: as §4
[20] = tested on: Spleen; experiment: Biodistribution in female Sprague-Dawley rat spleen at 5 mg/kg, po administered as single dose measured after 8 hrs; format: ADME, organism-based; parameters: dose 5 mg/kg, dosed compound name [14C]-apixaban, route oral; outline: as §1
[21] = tested on: Muscle tissue; experiment: Biodistribution in male Sprague-Dawley rat muscle at 5 mg/kg, po administered as single dose measured after 0.5 hrs; format: ADME, organism-based; parameters: dose 5 mg/kg, dosed compound name [14C]-apixaban, route oral; outline: as §2
[22] = tested on: Muscle tissue; experiment: Biodistribution in female Sprague-Dawley rat muscle at 5 mg/kg, po administered as single dose measured after 72 hrs; format: ADME, organism-based; parameters: dose 5 mg/kg, dosed compound name [14C]-apixaban, route oral; outline: as §4
[23] = tested on: Blood; experiment: Biodistribution in pregnant Sprague-Dawley rat blood at 5 mg/kg, po administered as single dose measured after 8 hrs; format: ADME, organism-based; parameters: dose 5 mg/kg, dosed compound name [14C]-apixaban, route oral; outline: as §6
[24] = tested on: Rattus norvegicus; experiment: Biodistribution in female Sprague-Dawley rat salivary gland at 5 mg/kg, po administered as single dose measured after 4 hrs; format: ADME, organism-based; parameters: dose 5 mg/kg, dosed compound name [14C]-apixaban, route oral; outline: as §5

Radiolabel recovery [1]: 0.15 ugequiv/g
Radiolabel recovery [2]: 0.46 ugequiv/g
Radiolabel recovery [3]: 0.37 ugequiv/g
Radiolabel recovery [4]: 0.55 ugequiv/g
Radiolabel recovery [6]: 0.99 ugequiv/g
Radiolabel recovery [7]: < 0.037 ugequiv/g
Radiolabel recovery [8]: Not detected assumed BLQ
Radiolabel recovery [9]: 0.16 ugequiv/g
Radiolabel recovery [10]: < 0.037 ugequiv/g
Radiolabel recovery [11]: 0.51 ugequiv/g
Radiolabel recovery [12]: 0.39 ugequiv/g
Radiolabel recovery [13]: 0.64 ugequiv/g
Radiolabel recovery [14]: 0.1 ugequiv/g
Radiolabel recovery [15]: Not detected assumed BLQ
Radiolabel recovery [16]: 0.48 ugequiv/g
AUC [17]: 4300 ngequiv.hr/g
Radiolabel recovery [18]: 7.38 ugequiv/g
Radiolabel recovery [20]: 0.13 ugequiv/g
Radiolabel recovery [21]: 0.2 ugequiv/g
Radiolabel recovery [22]: Not detected assumed BLQ
Radiolabel recovery [23]: 0.09 ugequiv/g
Radiolabel recovery [24]: 0.44 ugequiv/g
SMILES: COc1ccc(-n2nc(C(N)=O)c3c2C(=O)N(c2ccc(N4CCCC[14C]4=O)cc2)CC3)cc1
Radiolabel recovery [5]: Not sampled as not visualised in autoradiograph
Radiolabel recovery [19]: Not sampled as not visualised in autoradiograph
